In ChEMBL document CHEMBL1134668, “Hydrazinonaphthalene and azonaphthalene thrombopoietin mimics are nonpeptidyl promoters of megakaryocytopoiesis” (J Med Chem, 2001):

Legend:
[1] = Compound tested for UT7/TPO cell proliferation activity (%TPO) using proliferation assay.; assay type: functional, Homo sapiens
How it was run: (§1)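 UT7/TPO cells kept in IMDM/10% FBS/glutamine plus rhTPO, starved overnight without TPO. Cells (0.2 × 10^6/mL) in starving medium incubated with compounds (0.32% DMSO final) or rhTPO, 37 °C, 5% CO2, 72 h. Pellet DNA content read by BrdU kit. Mean value over control as % of maximal-TPO response, duplicates, plotted vs concentration for EC50.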

[2] = Effective concentration required to inhibit UT7/TPO cell proliferation was determined.; assay type: functional, cell-based; conditions: Homo sapiens; how it was run: as §1
[3] = molecular target: T1, Thrombopoietin receptor (Homo sapiens) (UniProt P40238); assay: Thrombopoietin luciferase activity in BAF-3 cells; assay type: cell-based; conditions: BaF3
T1 sequence (whole entry): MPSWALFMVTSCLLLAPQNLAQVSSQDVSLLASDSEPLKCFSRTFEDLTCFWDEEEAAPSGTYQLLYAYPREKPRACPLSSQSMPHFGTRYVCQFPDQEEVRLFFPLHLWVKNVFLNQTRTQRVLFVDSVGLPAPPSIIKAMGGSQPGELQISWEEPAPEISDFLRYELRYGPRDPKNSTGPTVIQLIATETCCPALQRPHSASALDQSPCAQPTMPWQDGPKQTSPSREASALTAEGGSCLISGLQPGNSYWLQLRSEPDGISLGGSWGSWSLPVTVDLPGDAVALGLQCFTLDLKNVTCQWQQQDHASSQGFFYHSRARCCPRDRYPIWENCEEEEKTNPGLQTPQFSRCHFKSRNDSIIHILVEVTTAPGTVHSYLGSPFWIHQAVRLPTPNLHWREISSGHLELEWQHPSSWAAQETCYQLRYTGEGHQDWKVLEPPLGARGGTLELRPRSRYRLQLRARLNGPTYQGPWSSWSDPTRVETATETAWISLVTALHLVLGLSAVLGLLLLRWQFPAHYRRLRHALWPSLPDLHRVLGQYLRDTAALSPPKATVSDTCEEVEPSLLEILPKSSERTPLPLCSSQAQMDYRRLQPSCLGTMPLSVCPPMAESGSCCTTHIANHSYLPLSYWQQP

Thrombopoietin receptor = molecular target: T2, Thrombopoietin receptor (Homo sapiens, UniProt P40238); assay: Effective concentration for thrombopoietin luciferase activity was determined in BAF-3 cells; assay type: cell-based, BaF3
T2 sequence (P40238 whole entry): T1 sequence (whole entry)

[4] = Compound tested for CD34+ cell differentiation activity (%TPO) using CD34+ differentiation assay; assay type: functional, Homo sapiens
How it was run: (§2)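 Human bone marrow CD34+ cells from light density marrow cells (2 × 10^6 cells/mL) in IMDM with 20% v/v FCS and rhSCF 100 ng/mL, cultured with sample or TPO (maximal 100 ng/mL) for 10 days at 5% CO2 and 4% O2. Stained with FITC-anti-CD41 and FITC-anti-IgG1 isotype control, formaldehyde-fixed, flow cytometry; %CD41 = CD41 positive minus isotype positive.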

[5] = Effective concentration (EC50) required to inhibit CD34 cell differentiation; assay type: functional; conditions: Homo sapiens; how it was run: as §2

Cc1[nH]n(-c2cccc(Cl)c2)c(=O)c1/N=N/c1c(O)cc(S(=O)(=O)O)c2ccccc12
Efficacy [1]: 45%
EC50 [2]: 500 nM
Efficacy [3]: 34%
EC50 (Thrombopoietin receptor): 2000 nM

Cc1[nH]n(-c2ccc(C(C)(C)C)cc2)c(=O)c1/N=N/c1c(O)cc(S(=O)(=O)O)c2ccccc12
TPO [4]: 100%
TPO [1]: 100%
Efficacy [3]: 86%
EC50 [5]: 30 nM
EC50 (Thrombopoietin receptor): 20 nM
